The values that follow come from ChEMBL document CHEMBL1145823, “Docking and database screening reveal new classes of Plasmodium falciparum dihydrofolate reductase inhibitors” (J Med Chem, 2003).

The target of data set [1] is Bifunctional dihydrofolate reductase-thymidylate synthase (Plasmodium falciparum K1) (UniProt P13922). As to the kind of experiment: Inhibition constant against wild-type PfDHFR (Plasmodium falciparum dihydrofolate reductase); Inactive. The gist of the method: (§1)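 Recombinant wild-type or mutant PfDHFR, expressed in bacteria (induction at 20 °C for 20 h) and purified on methotrexate-Sepharose. Spectrophotometric assay in 50 mM TES pH 7.0, 75 mM β-mercaptoethanol, 1 mg/mL BSA, with 100 μM each H2-folate and NADPH. Started with enzyme (0.6–1 nM). […] Ki from IC50 = Ki(1+[S]/Km), assuming competitive binding.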

The target is the same in data set [2]. Put plainly: Inhibition constant for resistant mutant PfDHFR (Plasmodium falciparum dihydrofolate reductase); Inactive. The essentials:
as §1

Data set [3] deals with Bifunctional dihydrofolate reductase-thymidylate synthase (Plasmodium falciparum K1, UniProt P13922, A16V/S108T). Put plainly: Inhibition constant against PfDHFR (Plasmodium falciparum dihydrofolate reductase) with double (A16V + S108T) mutations. The essentials: (§2)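 Recombinant wild-type or mutant PfDHFR, expressed in bacteria (induction at 20 °C for 20 h) and purified on methotrexate-Sepharose. Spectrophotometric assay in 50 mM TES pH 7.0, 75 mM β-mercaptoethanol, 1 mg/mL BSA, with 100 μM each H2-folate and NADPH. Started with enzyme (0.6–1 nM). Ki from IC50 = Ki(1+[S]/Km), assuming competitive binding.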

The target in data set [4] is Bifunctional dihydrofolate reductase-thymidylate synthase (Plasmodium falciparum K1, UniProt P13922, C59R/I164L/N51I/S108N). Put plainly: Inhibition constant against PfDHFR (Plasmodium falciparum dihydrofolate reductase) with quadruple (N51I + C59R + S108N + I164L) mutations. The essentials:
as §2

The target in data set [5] is Bifunctional dihydrofolate reductase-thymidylate synthase (Plasmodium falciparum K1, UniProt P13922, A16V). Put plainly: Inhibition constant against PfDHFR (Plasmodium falciparum dihydrofolate reductase) with single A16V mutation. The essentials: as §2
Data set [6] deals with Bifunctional dihydrofolate reductase-thymidylate synthase (Plasmodium falciparum K1, UniProt P13922, S108T). Put plainly: Inhibition constant against PfDHFR (Plasmodium falciparum dihydrofolate reductase) with single S108T mutation. The essentials:
as §2

The target in data set [7] is Bifunctional dihydrofolate reductase-thymidylate synthase (Plasmodium falciparum K1, UniProt P13922, C59R/I164L/S108N). Put plainly: Inhibition constant against PfDHFR (Plasmodium falciparum dihydrofolate reductase) with triple (C59R + S108N + I164L) mutations. The gist of the method:
as §2

For data set [8], the target named is Bifunctional dihydrofolate reductase-thymidylate synthase (Plasmodium falciparum K1) (UniProt P13922). Put plainly: Inhibition constant for PfDHFR (Plasmodium falciparum dihydrofolate reductase) with double (A16V + S108T) mutations; Not active. The gist of the method:
as §1

Data set [9] shares this target. Put plainly: Inhibition constant for PfDHFR (Plasmodium falciparum dihydrofolate reductase) with quadruple (N51I + C59R + S108N + I164L) mutations; Not active. The essentials: as §1
The target is the same in data set [10]. As to the kind of experiment: Inhibition constant for PfDHFR (Plasmodium falciparum dihydrofolate reductase) with single A16V mutation; Not active. The essentials:
as §1

For data set [11] the target is unchanged. Put plainly: Inhibition constant for PfDHFR (Plasmodium falciparum dihydrofolate reductase) with single S108T mutation; Not active. The gist of the method: as §1
For data set [12] the target is unchanged. As to the kind of experiment: Inhibition constant for PfDHFR (Plasmodium falciparum dihydrofolate reductase) with triple (C59R + S108N + I164L) mutations; Not active. The essentials: as §1
Data set [13] has the same target. Put plainly: Inhibition constant against wild-type PfDHFR (Plasmodium falciparum dihydrofolate reductase); Not active. The essentials: as §1
The target of data set [14] is Bifunctional dihydrofolate reductase-thymidylate synthase (Plasmodium falciparum K1, UniProt P13922). Put plainly: Inhibition constant against wild-type PfDHFR (Plasmodium falciparum dihydrofolate reductase). The essentials:
as §2

Data set [15] has as its target Bifunctional dihydrofolate reductase-thymidylate synthase (Plasmodium falciparum K1) (UniProt P13922). As to the kind of experiment: Inhibition constant against wild-type PfDHFR (Plasmodium falciparum dihydrofolate reductase) at 750 uM; Inactive. The gist of the method:
as §1

Data set [16] shares this target. As to the kind of experiment: Inhibition constant for resistant mutant PfDHFR (Plasmodium falciparum dihydrofolate reductase) at 750 uM; Inactive. The gist of the method: as §1
Data set [17] can be described thus: Determined the solubility of the compound. The conditions noted are these: read-out: S. In kind it is ADME.
The target of data set [18] is Bifunctional dihydrofolate reductase-thymidylate synthase (Plasmodium falciparum K1) (UniProt P13922). As to the kind of experiment: Inhibition constant for PfDHFR (Plasmodium falciparum dihydrofolate reductase) with double (A16V + S108T) mutations at a concentration of 100 uM; Not active. The essentials:
as §1

The target is the same in data set [19]. As to the kind of experiment: Inhibition constant for PfDHFR (Plasmodium falciparum dihydrofolate reductase) with single A16V mutation at a concentration of 100 uM; Not active. The essentials:
as §1

Data set [20] shares this target. Put plainly: Inhibition constant for PfDHFR (Plasmodium falciparum dihydrofolate reductase) with single S108T mutation at a concentration of 100 uM; Not active. The gist of the method:
as §1

For data set [21] the target is unchanged. Put plainly: Inhibition constant for PfDHFR (Plasmodium falciparum dihydrofolate reductase) with triple (C59R + S108N + I164L) mutations at a concentration of 100 uM; Not active. The essentials: as §1
For data set [22] the target is unchanged. As to the kind of experiment: Inhibition constant against wild-type PfDHFR (Plasmodium falciparum dihydrofolate reductase) at a concentration of 100 uM; Not active. The gist of the method:
as §1

Converted amounts (≈) assume the structure as drawn. The source made the active and inactive calls. The calls are words filed in the database; no cut-off is given here.

Chain of Bifunctional dihydrofolate reductase-thymidylate synthase (Plasmodium falciparum K1) (P13922 whole entry, looked up): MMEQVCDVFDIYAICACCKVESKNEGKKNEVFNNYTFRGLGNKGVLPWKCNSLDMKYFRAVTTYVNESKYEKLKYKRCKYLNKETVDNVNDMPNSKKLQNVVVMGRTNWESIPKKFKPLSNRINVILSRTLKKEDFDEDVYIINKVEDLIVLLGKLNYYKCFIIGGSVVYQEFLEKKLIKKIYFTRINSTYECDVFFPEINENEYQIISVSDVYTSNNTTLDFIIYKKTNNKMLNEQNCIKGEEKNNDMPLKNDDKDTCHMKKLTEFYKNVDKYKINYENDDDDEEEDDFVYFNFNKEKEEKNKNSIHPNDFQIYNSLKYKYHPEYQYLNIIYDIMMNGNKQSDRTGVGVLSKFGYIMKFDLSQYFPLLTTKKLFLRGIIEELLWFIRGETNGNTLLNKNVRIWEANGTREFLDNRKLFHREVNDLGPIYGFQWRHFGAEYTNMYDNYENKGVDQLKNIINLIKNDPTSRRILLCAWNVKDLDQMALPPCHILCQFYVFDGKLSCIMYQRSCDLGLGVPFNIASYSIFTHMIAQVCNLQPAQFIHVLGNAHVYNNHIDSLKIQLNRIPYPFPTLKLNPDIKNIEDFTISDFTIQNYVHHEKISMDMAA
Chain of Bifunctional dihydrofolate reductase-thymidylate synthase (Plasmodium falciparum K1, UniProt P13922) (P13922 whole entry): as the sequence (P13922 whole entry, looked up) above
Chain of Bifunctional dihydrofolate reductase-thymidylate synthase (Plasmodium falciparum K1, UniProt P13922, C59R/I164L/N51I/S108N) (P13922 whole entry, looked up, stated change not applied): as the sequence (P13922 whole entry, looked up) above
Chain of Bifunctional dihydrofolate reductase-thymidylate synthase (Plasmodium falciparum K1, UniProt P13922, S108T) (P13922 whole entry, looked up, stated change not applied): as the sequence (P13922 whole entry, looked up) above
Chain of Bifunctional dihydrofolate reductase-thymidylate synthase (Plasmodium falciparum K1, UniProt P13922, A16V/S108T) (P13922 whole entry, looked up, stated change not applied): as the sequence (P13922 whole entry, looked up) above
Chain of Bifunctional dihydrofolate reductase-thymidylate synthase (Plasmodium falciparum K1, UniProt P13922, C59R/I164L/S108N) (P13922 whole entry, looked up, stated change not applied): as the sequence (P13922 whole entry, looked up) above
Chain of Bifunctional dihydrofolate reductase-thymidylate synthase (Plasmodium falciparum K1, UniProt P13922, A16V) (P13922 whole entry A16V): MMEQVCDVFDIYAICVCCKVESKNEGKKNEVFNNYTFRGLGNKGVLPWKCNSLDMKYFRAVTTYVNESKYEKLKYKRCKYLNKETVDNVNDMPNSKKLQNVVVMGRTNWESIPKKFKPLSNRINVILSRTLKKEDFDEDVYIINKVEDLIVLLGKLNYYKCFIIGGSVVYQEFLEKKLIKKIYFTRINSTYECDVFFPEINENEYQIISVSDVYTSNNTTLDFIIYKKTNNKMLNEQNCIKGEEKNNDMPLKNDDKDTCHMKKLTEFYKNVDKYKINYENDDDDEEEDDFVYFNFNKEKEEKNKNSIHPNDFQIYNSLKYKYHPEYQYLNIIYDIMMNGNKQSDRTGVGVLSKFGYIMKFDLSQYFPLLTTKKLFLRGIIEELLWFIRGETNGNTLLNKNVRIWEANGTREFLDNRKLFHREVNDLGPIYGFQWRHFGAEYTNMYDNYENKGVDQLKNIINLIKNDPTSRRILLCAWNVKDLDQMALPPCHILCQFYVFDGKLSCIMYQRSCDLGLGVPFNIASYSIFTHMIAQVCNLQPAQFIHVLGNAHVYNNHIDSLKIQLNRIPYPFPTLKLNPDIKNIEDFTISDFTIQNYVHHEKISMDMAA

With `N=c1nc(N)nc(Nc2ccccc2)n1-c1ccccc1`, the IA result in data set [1] and in data set [2] was “inactive” each time.

As to `Oc1nnc(-c2ccccc2)c(-c2ccccc2)n1`, the IA result in [1] and in data set [2] was “inactive” each time.

Regarding `N=C(S)N/N=C/c1ccc(Oc2ncc(C(F)(F)F)cc2Cl)cc1`, the Ki is 34 µM in data set [3]; 9.3 µM in [4]; 6.8 µM in [5]; 2.3 µM in data set [6]; 12.5 µM in data set [7].

In the case of `NC(=O)Nc1ccc(Oc2ncc(C(F)(F)F)cc2Cl)cc1`, the NA entry in data set [8], in data set [9], in data set [10], in data set [11], in [12] and in data set [13] was “inactive” throughout.

Take `C/C(=N\N=C(/N)S)c1ccc(Oc2c(Cl)cncc2Cl)cc1`: the Ki stood at 2.1 µM in data set [3]; 1.5 µM in [4]; 0.7 µM in data set [5]; 1 µM in [6]; 0.6 µM in data set [7]; 0.9 µM in [14].

On to `N/C(=N/O)c1ccc(Oc2c(Cl)cncc2Cl)cc1`, for which the Ki in data set [3] was 6.2 µM; in [4] it was 27.8 µM; in data set [5], 23.6 µM; in data set [6] it was 16 µM; in [7], 24.4 µM; in [14] it was 25.2 µM.

Regarding `Cc1nc(S)nc(O)c1Cc1c(F)cccc1Cl`, the IA result in data set [15] and in data set [16] was “inactive” in each case.

Consider `NC(=S)N/N=C/c1ccccc1` [PHENYLTHIOSEMICARBAZONE], for which the Ki in data set [3] was 50 µM; in data set [4], 37.2 µM; in data set [5], 29.6 µM; in data set [6] it was 9 µM; in data set [7], 28.9 µM; in data set [14], 23.6 µM.

Consider `CC1(C)N=C(N)N=C(N)N1c1ccc(Cl)cc1` [CYCLOGUANIL], for which the Ki was determined as 2.13 µM in [3]; 0.73 µM in data set [4]; 0.57 µM in data set [5]; 0.0016 µM in data set [6]; 1.14 µM in data set [7].

As for `NC(=O)NC(=O)Cc1ccccc1`, the NA entry in [8], in data set [9], in data set [10], in data set [11], in data set [12] and in data set [13] was “inactive” each time.

For the compound `Nc1nccc(-c2csc(COc3ccc(Cl)cc3)n2)n1`, in [17], the solubility came out at 25 µM (≈ 7.97 µg/mL).

Turning to `Sc1nnc(-c2ccccc2)c(-c2ccccc2)n1`, the IA result in data set [1] and in data set [2] was “inactive” in each case.

Consider `N=C(NO)c1ccc(CNC(=O)c2ccc(Cl)cc2)cc1`, for which the Ki in data set [3] was 57 µM; in data set [4] it was 36.6 µM; in data set [5] it was 58 µM; in data set [6] it was 12.3 µM; in data set [7], 93 µM; in data set [14] it was 77.2 µM.

With `N=C(NO)c1ccc(Oc2cc(Cl)cc(Cl)c2)c([N+](=O)[O-])c1`, the Ki in data set [3] came out at 9.8 µM; in [4], 32.6 µM; in data set [5], 36.8 µM; in data set [6] it was 4.2 µM; in data set [7] it was 22.2 µM.

For `NNc1nc2ccccc2nc1NN`, the Ki in data set [3] amounted to 11.4 µM; in data set [4], 9.7 µM; in [5] it was 3.4 µM; in data set [6] it was 0.8 µM; in data set [7] it was 2.7 µM; in data set [14] it was 3.6 µM.

For `NC1=NC(c2ccccc2)C(C(=O)c2ccccc2)N1` (stereo not drawn), the NA result in data set [18], in data set [9], in [19], in [20], in [21] and in [22] was “inactive” each time.

As to `CNC(=O)Nc1ccc(Cc2ccc(NC(=O)NC)cc2)cc1`, the NA result in data set [8], in [9], in data set [10], in data set [11], in data set [12] and in data set [13] was “inactive” each time.

As for `N/C(=N\O)c1cccc(CS(=O)(=O)c2ccc(Cl)cc2)c1`, the Ki in data set [3] came out at 106 µM; in data set [4], 34.5 µM; in data set [5], 38 µM; in data set [6], 30 µM; in [7] it was 105 µM; in data set [14] it was 102 µM.

Regarding `COC(=O)c1sccc1-c1ccc(/C(C)=N/NC(N)=O)o1`, the Ki was determined as 19.7 µM in data set [3]; 16 µM in data set [4]; 15.3 µM in [5]; 4.2 µM in [6]; 7.5 µM in data set [7].

Regarding `C/N=C(\S)NNC(=O)c1cccn(Cc2cccc(Cl)c2)c1=O`, the Ki in data set [3] is 13.6 µM; in data set [4], 19.4 µM; in [5] it was 5.9 µM; in [6], 1.8 µM; in data set [7], 7.1 µM; in data set [14], 11.3 µM.

In the case of `N/N=C(\S)Nc1ccc(OCc2ccccc2)cc1`, the Ki turned out to be 55.6 µM in data set [3]; 26.5 µM in data set [4]; 15.4 µM in data set [5]; 5.2 µM in data set [6]; 13.4 µM in data set [7]; 13.7 µM in data set [14].

Take `NC(=O)Nc1ccc(Cc2ccc(NC(N)=O)cc2)cc1`: the NA result in data set [8], in [9], in data set [10], in [11], in data set [12] and in data set [13] was “inactive” throughout.

`C=CCNC(=S)NNC(=O)c1cccn(Cc2cccc(Cl)c2)c1=O`: the Ki worked out at 17 µM in data set [3]; 10.6 µM in [4]; 13 µM in data set [5]; 1.7 µM in data set [6]; 10 µM in data set [7]; 15.2 µM in data set [14].

A word on the Ki: it is a measure of affinity in units of concentration, obtained from inhibition or displacement.
